Screens: PubChem, several laboratories
CRFR2-BP ag – CRF-BP/CRF-R2 complex agonism; HEK293 CRF-R2/CRF-BP, calcium dye fluorescence (FLIPR); percent of saturating CRF peptide response; activation, % at 13.2 µM; 0.46% of 350,000 active; AID 588473;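 active = activation of at least 50%, plus an integration ratio under a set limit after plate pattern correction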;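 also: plate controls were neutral control wells without compound for no effect and CRF at EC100 for full effect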
TAAR1 antagonist – human TAAR1 antagonism; Q96RJ0; CHO RD-HGA16 TAAR1, Fluo-8 calcium fluorescence, antagonist; inhibition, % at 3 µM; 1.5% of 360,000 active;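 active = inhibition above a per-plate cutoff, the mean inhibition of test compounds on that plate plus 3 SD, cut at about 49% in these data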;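 also: 0% = DMSO plus EC80 beta-PEA response and 100% = DMSO alone without agonist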
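System: CHO RD-HGA16 cells bearing hTAAR1. Reagent: EC80 β-phenethylamine stimulus. Schedule: seeding 17-24 h prior, 75-min 37 °C, 30-min RT dye loading. Signal: Fluo-8 intracellular calcium dye fluorescence, real-time kinetic reads. Read-out: % inhibition from peak post-agonist over basal fluorescence ratio. Benchmarks: vehicle wells and EC80 agonist wells. Replicates: n of 1.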
CRFBP-R2 block – blocks CRF-induced signaling of the CRF-BP/CRF-R2 complex; inhibition, % at 11.8 µM; HEK293 CRF-R2/CRF-BP, CRF-induced calcium fluorescence; 0.59% of 350,000 active;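 active = inhibition of the ligand-induced calcium signal above about 50% at the single tested concentration, limit read from the data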
TMEM16A inh – mouse TMEM16A channel inhibition, primary screen | Q8BHY3 | HEK293 TMEM16A/YFP iodide influx fluorescence, ionomycin | normalized B-score (activity score, 25-100; higher = stronger inhibition) at 10 µM | 1.2% of 310,000 active;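 active = ratio plate-corrected score three or more library SD toward inhibition, starting fluorescence score within five deviations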;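 also: score derived from kinetic fluorescence span divided by baseline fluorescence per well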
Target sequence (Q8BHY3 whole entry, looked up): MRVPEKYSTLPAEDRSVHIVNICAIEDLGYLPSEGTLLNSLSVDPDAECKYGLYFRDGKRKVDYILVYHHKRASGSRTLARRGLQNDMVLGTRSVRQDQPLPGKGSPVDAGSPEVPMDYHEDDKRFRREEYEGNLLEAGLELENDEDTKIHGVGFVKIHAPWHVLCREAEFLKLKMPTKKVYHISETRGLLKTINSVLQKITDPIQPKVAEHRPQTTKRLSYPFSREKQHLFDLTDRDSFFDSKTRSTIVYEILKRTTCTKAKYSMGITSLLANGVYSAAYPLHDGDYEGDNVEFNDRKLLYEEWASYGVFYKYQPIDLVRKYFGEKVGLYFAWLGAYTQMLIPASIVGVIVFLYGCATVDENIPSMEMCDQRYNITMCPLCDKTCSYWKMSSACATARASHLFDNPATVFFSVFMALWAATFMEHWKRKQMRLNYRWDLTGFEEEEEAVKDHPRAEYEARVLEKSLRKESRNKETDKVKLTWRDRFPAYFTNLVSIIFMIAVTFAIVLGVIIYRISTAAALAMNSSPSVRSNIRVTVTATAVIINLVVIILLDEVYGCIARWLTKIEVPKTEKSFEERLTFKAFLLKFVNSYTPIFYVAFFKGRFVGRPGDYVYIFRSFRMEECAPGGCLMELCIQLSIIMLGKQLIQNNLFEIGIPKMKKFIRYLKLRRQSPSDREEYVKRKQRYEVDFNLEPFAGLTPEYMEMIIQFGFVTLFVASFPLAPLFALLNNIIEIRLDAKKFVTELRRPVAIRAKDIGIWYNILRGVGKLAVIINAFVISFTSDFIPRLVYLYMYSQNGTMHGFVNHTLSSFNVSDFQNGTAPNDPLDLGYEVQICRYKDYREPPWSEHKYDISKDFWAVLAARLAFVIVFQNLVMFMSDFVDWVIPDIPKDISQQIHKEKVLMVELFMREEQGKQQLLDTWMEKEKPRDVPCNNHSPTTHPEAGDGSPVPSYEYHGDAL
TAAR1 agonist – human TAAR1 agonism; Q96RJ0; CHO RD-HGA16 TAAR1, Fluo-8 calcium fluorescence; vehicle wells 0%, saturating PEA agonist 100%; activation, % at 3 µM; 0.99% of 360,000 active;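 active = activation above the mean activation of all test compounds in the run plus 3 SD, cut at about 38% in these data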
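Assay system – CHO-derived RD-HGA16 cells with stable Gα16 and human TAAR1 · Compound dosing – one-point dosing at 3 µM (nominal) · Incubation – 17-24 h seeding, 75 min 37 °C dye, 30 min RT · Measured by – kinetic Fluo-8 calcium fluorescence · Control set – DMSO vehicle as 0%, PEA at EC100 as 100% · Repeats – single well for each compound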
ANO1 activ – activators or potentiators of mouse TMEM16A chloride channel | AID 623877 | B-score at 10 µM | 0.3% of 340,000 active | HEK293 TMEM16A/YFP-H148Q/I152L, iodide quench fluorescence; hits give low values | Q8BHY3;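 active = fluorescence-ratio B-score plate-corrected deviation score at least 3 library SD below zero, with starting fluorescence score within 5 deviations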;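 also: channel opened by trigger with iodide after compound preincubation; score built on the fluorescence ratio of max minus min over baseline; more negative score means more quench and so TMEM16A activation or potentiation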
TMEM16A reconf – reconfirmed blocker of mouse TMEM16A calcium-activated chloride channel. inhibition, % at 10 µM. 39% of 2,300 active. shares compounds with TMEM16A inh. HEK293 TMEM16A/YFP-H148Q, iodide quench fluorescence; ionomycin added to raise cell calcium;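 active = mean duplicate percent inhibition, scaled so buffer wells are 0 and the reference blocker 100, over three buffer SD above buffer mean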
TMEM16A Ca cntr – alters calcium mobilization in TMEM16A HEK293 cells, counter-screen; shares compounds with TMEM16A inh; TMEM16A/YFP HEK293, Fluo4 calcium mobilization; 2% of 2,300 active; calcium response (% of ionomycin), % at 10 µM;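 active = duplicate-averaged calcium signal over 20% of the ionomycin maximum, relative to buffer baseline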;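 also: each well's signal is peak minus trough fluorescence divided by its pre-addition baseline; 0% = buffer wells and 100% = ionomycin wells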
YFP-HEK293 quench – parental YFP-HEK293 iodide quench counter-screen activity; shares compounds with TMEM16A inh; ionomycin; YFP ratio F(max-min)/F0 at 10 µM; 2,300 tested, under 10 active;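 active = yellow fluorescent protein signal ratio exceeding the buffer control mean by over 5 SD of those controls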;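 also: ratio is mean of duplicate wells from kinetic YFP trace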
ClC-1 rat inh – blocks the rat ClC-1 voltage-dependent chloride channel; shares compounds with TMEM16A inh; CHO ClC-1-YFP, iodide influx fluorescence quench; iodide control reads 0, buffer control 100; ratio percent, % at 10 µM; 2,300 tested, under 10 active;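 active = duplicate-mean ratio percent above the mean of iodide-only control wells, which defines zero, plus 5 of their SD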;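 also: higher percent means stronger block of ClC-1 iodide influx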
TAAR1 nonsel count – nonselective antagonism, TAAR1 counter-screen. counterscreen cell line, calcium fluorescence, antagonist mode. 77% of 2,400 active. shares compounds with TAAR1 antagonist. inhibition, % at 3 µM; in the data active = inhibition above about 22%;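 also: CHO-Ga16 host cells stimulated with ATP at an EC80 level; 0% = agonist EC80 plus vehicle and 100% = vehicle without agonist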
TAAR1 antag conf – human TAAR1 antagonism, confirmed; 40% of 2,400 active; inhibition, % at 3 µM; TAAR1-expressing cells, fluorescence antagonist read-out; shares compounds with TAAR1 antagonist; in the data active = inhibition above about 49%;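 also: CHO-Ga16 host cells challenged with agonist PEA near its EC80; 0% = agonist at EC80 plus vehicle and 100% = vehicle with no agonist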
Ga16 nonsel ag – counter-screen for TAAR1 antagonists: nonselective Ga16 agonists | AID 651953 | 18% of 2,400 active | shares compounds with TAAR1 antagonist | Ga16-expressing cells, calcium fluorescence, agonist counterscreen | activation, % at 3 µM; in the data active = activation above about 12%;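 also: 0% = vehicle wells and 100% = saturating stimulus response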
TAAR1 ag count – counter-screen for human TAAR1 antagonists: TAAR1 agonists | hTAAR1 cell line, fluorescence activation, agonist mode | activation, % at 3 µM | AID 651955 | shares compounds with TAAR1 antagonist | 2% of 2,400 active; in the data active = activation above about 37%;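 also: CHO cells stably expressing TAAR1 with calcium dye readout; 0% = DMSO vehicle and 100% = full agonist response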
* marks the source's active call; other numbers are inactive results; i = inactive; x = no result shown. A selection: hits, their analogues and other compounds. The true share with any hit is near 3.9%.

SMILES	CRFR2-BP ag	TAAR1 antagonist	CRFBP-R2 block	TMEM16A inh	TAAR1 agonist	ANO1 activ	TMEM16A reconf	TMEM16A Ca cntr	YFP-HEK293 quench	ClC-1 rat inh	others
O=C(Nc1nc(-c2ccc(-c3ccccc3)cc2)cs1)C1CCCO1 (stereo unspecified)	3	-9	-10	100*	6	i	i	i	-0.9	-21
C#CC[N+](C)(C)CCCCCCCCCC	8	-28	-4	i	1	i	x	x	x	x
C=CCNC(=O)C1CC1(c1cccc(C)c1)c1cccc(C)c1 (stereo unspecified)	0	-33	-8	i	9	i	x	x	x	x
CC(=O)C[C@H](O)CC(=O)[C@H]1OC(=O)CCCCCCCCc2ccccc21	-1	2	-7	x	9	i	x	x	x	x
C#CCCOC(=O)N1C2=NC(C(=O)OC)=C(C(=O)OC)[C@@H]3Nc4ccccc4[C@]23C[C@H]1C(=O)OC	-1	10	2	i	0	i	x	x	x	x
OCC1(Cc2ccccc2)CCN(Cc2cnc(-c3ccc(Cl)cc3)nc2)CC1	4	2	-38	i	11	i	i	i	-1.1	-4
COc1cc2c(cc1NC(=O)CCCCCN1C(=O)CCC1=O)oc1ccccc12	0	4	-4	25*	0	i	i	i	-1.2	-8
COc1ccc(/C=N/NC(=O)c2cccnc2)cc1COc1ccc([N+](=O)[O-])c(C)c1	1	64*	-14	25*	16	i	22%*	i	-1	-16	TAAR1 nonsel count=38*;TAAR1 antag conf=53*;Ga16 nonsel ag=12*;TAAR1 ag count=11
Cc1ccc(SCCNS(=O)(=O)c2ccc3c(c2)OCCO3)cc1	1	11	6	25*	26	i	i	i	-1.1	-9
CCN(CC)C(=O)[C@H]1C[C@H](CC(=O)NCc2ccc(OC)c(OC)c2)C(=O)N2CCc3c([nH]c4cc(CCC(=O)N(C)C)ccc34)[C@]12C	0	-16	-12	x	0	x	x	x	x	x
N#CCCN(C(=O)COC(=O)c1ccc2c(=O)n3c(nc2c1)CCC3)c1ccc(F)cc1	8	-13	-7	i	2	i	x	x	x	x
CC(C)[C@H](NC(=O)c1ccccc1)C(=O)OCC(=O)/C=C1/N(C)c2ccccc2C1(C)C	-2	71*	-13	25*	11	i	22%*	i	-1.3	2	TAAR1 nonsel count=41*;TAAR1 antag conf=55*;Ga16 nonsel ag=9;TAAR1 ag count=4
O=C1NC(=O)N(Cc2ccccc2F)C1=O	13	2	-16	i	0	i	x	x	x	x
CCOC(=O)C1CCCN(C(=O)COc2ccccc2F)C1 (stereo unspecified)	1	-3	-13	i	1	i	x	x	x	x
CC(NC(=O)C1CCN(CCOc2ccc(Cl)cc2)CC1)c1cccc2ccccc12 (stereo unspecified)	x	37	x	x	28	x	x	x	x	x
